Assay results as given in ChEMBL document CHEMBL1124695, “Brain-specific chemical delivery systems for beta-lactam antibiotics. Synthesis and properties of some dihydropyridine and dihydroiosquinoline derivatives of benzylpenicillin” (J Med Chem, 1989).

What was measured:
[1] = Half life of compound when water is added (0.15u) in pH 7.4 phosphate buffer (0.05 M) at 37 degree C; format: ADME
Outline: (§1)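 Chemical stability: compound added from freshly prepared 8 mM DMSO stock into 0.05 M phosphate buffer (μ = 0.15), pH 7.4, at 37 °C. Samples drawn at intervals and injected directly onto reversed-phase HPLC with UV detection. Buffer pH checked before and after. Disappearance followed first-order kinetics, giving apparent rate constants. Half-life in minutes.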

[2] = Half life of compound (0.15u) in pH 7.4 phosphate buffer (0.05 M) at 37 degree C; format: ADME; outline: as §1
[3] = Second order oxidation rate constant determined by using Ferricyanide; format: ADME
Outline: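 Oxidation by ferricyanide under pseudo-first-order conditions, with Fe(CN)6^3- in large excess over the dihydro carrier and pH held constant. Pseudo-first-order rates were measured at several ferricyanide concentrations, and the second-order oxidation rate constant (Ko) was derived from them.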

[4] = Stability in aqueous buffer at pH 7.4; format: physicochemical; outline: as §1
[5] = test system: Homo sapiens; test: Concentration of compound in human brain tissues after intravenous administration of 2 g dose; format: ADME, organism-based; conditions: in vivo
[6] = test system: Homo sapiens; test: Concentration of compound in human blood tissues after intravenous administration of 2 g dose; format: ADME, organism-based
[7] = Dissociation constant of the compound; format: physicochemical
[8] = Partition coefficient (logP); format: physicochemical; conditions: octanol/water

SMILES	half-life [1] [h]	half-life [2] [h]	Ko [3] [M⁻¹ s⁻¹]	other results
C[n+]1cccc(C(=O)OCOC(=O)C2N3C(=O)[C@@H](NC(=O)Cc4ccccc4)[C@H]3SC2(C)C)c1.[I-] (stereo partly specified)	0.045			
CC(CNC(=O)c1ccc[n+](C)c1)OC(=O)C1N2C(=O)[C@@H](NC(=O)Cc3ccccc3)[C@H]2SC1(C)C.[I-] (stereo partly specified)	6.06			
CN1C=C(C(=O)NCCOC(=O)C2N3C(=O)[C@@H](NC(=O)Cc4ccccc4)[C@H]3SC2(C)C)c2ccccc2C1 (stereo partly specified)		16.5		
CN1C=CCC(C(=O)OCCOC(=O)C2N3C(=O)[C@@H](NC(=O)Cc4ccccc4)[C@H]3SC2(C)C)=C1 (stereo partly specified)	7.38	1.93	1.552	
C[n+]1cc(C(=O)NCCOC(=O)C2N3C(=O)[C@@H](NC(=O)Cc4ccccc4)[C@H]3SC2(C)C)c2ccccc2c1.[I-] (stereo partly specified)	6.29			
CC(CNC(=O)C1=CN(C)C=CC1)OC(=O)C1N2C(=O)[C@@H](NC(=O)Cc3ccccc3)[C@H]2SC1(C)C (stereo partly specified)		0.43	11.94	
CN1C=CCC(C(=O)NCC(OC(=O)C2N3C(=O)[C@@H](NC(=O)Cc4ccccc4)[C@H]3SC2(C)C)c2ccccc2)=C1 (stereo partly specified)		0.587	15.85	
CC1(C)S[C@@H]2[C@H](NC(=O)Cc3ccccc3)C(=O)N2C1C(=O)OCCO (stereo partly specified)		7.27		k [4]: 0.0016 min⁻¹
CN1C=CCC(C(=O)OCOC(=O)C2N3C(=O)[C@@H](NC(=O)Cc4ccccc4)[C@H]3SC2(C)C)=C1 (stereo partly specified)	2.26	1.55	0.53	
C[n+]1cccc(C(=O)OCCOC(=O)C2N3C(=O)[C@@H](NC(=O)Cc4ccccc4)[C@H]3SC2(C)C)c1.[I-] (stereo partly specified)	0.615			
CC1(C)S[C@@H]2[C@H](NC(=O)Cc3ccccc3)C(=O)N2[C@H]1C(=O)O [PENICILLIN G]				Concentration [5]: 320 ng/mL; Concentration [6]: 7500 ng/mL; pKa [7]: 2.6; logP [8]: 1.76
CN1C=CCC(C(=O)NCCOC(=O)C2N3C(=O)[C@@H](NC(=O)Cc4ccccc4)[C@H]3SC2(C)C)=C1 (stereo partly specified)	2.47	0.213	26.08	
C[n+]1cccc(C(=O)NCCOC(=O)C2N3C(=O)[C@@H](NC(=O)Cc4ccccc4)[C@H]3SC2(C)C)c1.[I-] (stereo partly specified)	3.26			
C[n+]1cccc(C(=O)NCC(OC(=O)C2N3C(=O)[C@@H](NC(=O)Cc4ccccc4)[C@H]3SC2(C)C)c2ccccc2)c1.[I-] (stereo partly specified)	4.47			
